From PubChem
OX1R antag-1 = antagonists of human orexin 1 receptor (OX1R). OX1R-expressing cells, FRET antagonist read-out. inhibition, % at 6.6 µM. actives 1.8% (n = 330,000); in the data active = inhibition mostly above about 38%, no sharp cut-off; inactive = mostly below about 40%;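 note: 0% = agonist challenge alone and 100% = reference antagonist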
Target sequence (O43613 whole entry, looked up): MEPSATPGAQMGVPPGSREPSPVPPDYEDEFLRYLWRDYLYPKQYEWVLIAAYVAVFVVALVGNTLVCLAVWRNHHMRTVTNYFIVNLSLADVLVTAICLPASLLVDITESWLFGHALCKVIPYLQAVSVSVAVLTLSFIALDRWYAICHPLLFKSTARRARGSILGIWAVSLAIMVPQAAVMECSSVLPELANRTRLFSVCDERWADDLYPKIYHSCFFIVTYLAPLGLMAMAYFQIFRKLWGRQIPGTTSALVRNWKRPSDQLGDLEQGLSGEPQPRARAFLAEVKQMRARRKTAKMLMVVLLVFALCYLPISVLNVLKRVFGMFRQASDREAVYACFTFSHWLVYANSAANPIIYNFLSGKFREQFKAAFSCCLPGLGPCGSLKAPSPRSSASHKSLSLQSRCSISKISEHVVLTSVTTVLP
OX1R antag-2 = OX1R (HCRTR1) antagonists, primary screen, fluorescence, CHO/OX1R cells, Fluo-8 calcium, orexin A; Fluo-8 calcium fluorescence; inhibition, % at 5 µM; actives 0.43% (n = 330,000);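 active = inhibition above its plate's threshold, mean inhibition of all tested compounds on the plate plus 3 SD, cut at about 37% in these data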;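 note: 0% = orexin A challenge wells and 100% = SB-334867-A antagonist wells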
TAAR1 antag = human TAAR1 antagonists, primary screen, Fluo-8 calcium fluorescence, CHO RD-HGA16 cells. Trace amine-associated receptor 1 (Homo sapiens), Q96RJ0. antagonist. inhibition, % at 3 µM. actives 1.5% (n = 360,000);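 active = inhibition above a per-plate cutoff, the mean inhibition of test compounds on that plate plus 3 SD, cut at about 49% in these data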;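 note: 0% = DMSO plus EC80 beta-PEA response and 100% = DMSO alone without agonist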
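Material: CHO RD-HGA16 cells bearing hTAAR1; compound dosing: one-point dosing, 3 µM nominal final; schedule: dye loading 75 min at 37 °C, then 30 min room temperature; measured by: calcium fluorescence with Fluo-8; control set: vehicle and agonist controls; replication: n of 1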
CHO parental Ca = ATP-evoked calcium signal inhibitors, parental CHO, primary screen, counter-screen for OX1R antagonist project, cell-based, fluorescence, Fluo-8 calcium dye. parental CHO-K1, ATP-induced calcium, Fluo-8 fluorescence. inhibition, % at 5.6 µM. actives 0.63% (n = 330,000). AID 463079, 2010;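 active = inhibition above that plate's mean sample inhibition plus 3 SD, cut at about 26% in these data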;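 note: 0% = ATP-challenged DMSO wells and 100% = DMSO wells without ATP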
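Assay system: parental CHO cells; Read-out basis: percent inhibition of ATP-evoked calcium rise, normalized to controls; Benchmarks: ATP and no-ATP DMSO wells; Compound dosing: single nominal dose of 5.6 µM per compound; Signal: Fluo-8 calcium dye fluorescence; Also added: ATP as calcium-mobilizing challenge; Repeats: singlicate.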
GPR7 antagonist = GPR7 receptor antagonists, primary screen, cell-based, fluorescence, single concentration | Neuropeptides B/W receptor type 1 (Homo sapiens), P48145 | GPR7-expressing cells, fluorescence antagonist assay | inhibition, % at 4.4 µM | actives 1.1% (n = 290,000); in the data active = inhibition above about 16%, passing the limit was not always enough;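 note: cells stimulated with the agonist NPW; 0% = agonist with vehicle and 100% = vehicle without agonist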
Target sequence (P48145 whole entry, looked up): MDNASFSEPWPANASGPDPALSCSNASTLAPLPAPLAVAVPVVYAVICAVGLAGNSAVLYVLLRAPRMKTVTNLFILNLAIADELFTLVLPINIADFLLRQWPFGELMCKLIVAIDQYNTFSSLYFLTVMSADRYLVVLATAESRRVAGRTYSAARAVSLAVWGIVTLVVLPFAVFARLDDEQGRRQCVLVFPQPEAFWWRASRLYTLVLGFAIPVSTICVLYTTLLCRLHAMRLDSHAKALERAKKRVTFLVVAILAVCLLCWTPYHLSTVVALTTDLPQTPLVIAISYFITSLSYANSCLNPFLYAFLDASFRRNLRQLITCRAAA
TAAR1 ag = human TAAR1 agonists, primary screen, Fluo-8 calcium fluorescence, CHO RD-HGA16 cells; actives 0.99% (n = 360,000); activation, % at 3 µM; Trace amine-associated receptor 1 (Homo sapiens), Q96RJ0; vehicle wells 0%, saturating PEA agonist 100%;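 active = activation above the mean activation of all test compounds in the run plus 3 SD, cut at about 38% in these data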
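System: CHO-derived RD-HGA16 cells with stable Gα16 and human TAAR1 / Times: 17-24 h plating, Fluo-8 75 min 37 °C, 30 min RT / Technique: calcium-sensitive Fluo-8 signal, excitation 470-495, emission 515-575 nm / Measure: % activation relative to PEA EC100 response / Benchmarks: DMSO and PEA EC100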
nonsel antag count = nonselective antagonists in TAAR1 counter-screen cells, counter-screen for hTAAR1 antagonist project, cell-based, fluorescence, calcium; shares compounds with TAAR1 antag; counterscreen cell line, antagonist mode; inhibition, % at 3 µM; actives 77% (n = 2,400); AID 651780, 2012; in the data active = inhibition above about 22%;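 note: CHO-Ga16 host cells stimulated with ATP at an EC80 level; 0% = agonist EC80 plus vehicle and 100% = vehicle without agonist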
TAAR1 antag conf = human TAAR1 antagonists, retest of hits, confirmation, cell-based, fluorescence; TAAR1-expressing cells, fluorescence antagonist read-out; AID 651785, 2012; shares compounds with TAAR1 antag; inhibition, % at 3 µM; actives 40% (n = 2,400); in the data active = inhibition above about 49%;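 note: CHO-Ga16 host cells challenged with agonist PEA near its EC80; 0% = agonist at EC80 plus vehicle and 100% = vehicle with no agonist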
Ga16 ag counter = calcium activation in Ga16-expressing cells, counter-screen for TAAR1 antagonist project, cell-based, fluorescence. shares compounds with TAAR1 antag. agonist counterscreen. activation, % at 3 µM. actives 18% (n = 2,400). AID 651953, 2012; in the data active = activation above about 12%;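 note: 0% = vehicle wells and 100% = saturating stimulus response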
TAAR1 ag count = TAAR1 activation by candidate antagonists – cell-based, fluorescence, counter-screen for TAAR1 antagonist project | actives 2% (n = 2,400) | AID 651955, 2012 | shares compounds with TAAR1 antag | hTAAR1 cell line, agonist mode | activation, % at 3 µM; in the data active = activation above about 37%;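 note: CHO cells stably expressing TAAR1 with calcium dye readout; 0% = DMSO vehicle and 100% = full agonist response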
Starred values were filed as active, the others as inactive; nt = no result given; ! = not confirmed by another sample. Rows were chosen to be rich in hits. Some 4.5% of all compounds tested hit in one or more screens of this group.

SMILES | OX1R antag-1 | OX1R antag-2 | TAAR1 antag | CHO parental Ca | GPR7 antagonist | TAAR1 ag | nonsel antag count | TAAR1 antag conf | Ga16 ag counter | TAAR1 ag count
CCC(=O)N1CCN(c2ccc(-n3c(=O)ccc4cnc5ccc(-c6cnc7ccccc7c6)cc5c43)cc2C(F)(F)F)CC1 | nt | nt | 50* | nt | nt | 7 | 21 | 34 | 7 | 7
COc1ccc(CN(Cc2cc3ccc(C)cc3[nH]c2=O)Cc2nnnn2C2CCCC2)cc1 | -2 | -17 | 56* | -36 | nt | 11 | 21 | 28 | 5 | 9
O=C(Cc1cccs1)N1CCN=C1SCc1ccc(Br)cc1 | 1 | -22 | -10 | -3 | 0 | 2 | nt | nt | nt | nt
COc1cccc(/C=C2\SC(=S)N(CCCC(=O)Nc3ccc(C(=O)O)cc3)C2=O)c1 | 0 | -16 | -19 | -15 | -10 | 4 | nt | nt | nt | nt
COc1ccc(Nc2ncc(C(=O)N3CCN(c4ccc(F)cc4)CC3)c3ccccc23)cc1 | 12 | 11 | 55* | 10 | 20 | 25 | 37* | 54* | 11 | 8
COc1cc(C(C(=O)Nc2c(C)cccc2C)N(C)C(=O)c2ccc(-n3cnnn3)cc2)ccc1O (stereo not drawn) | 0 | -31 | -11 | -3 | 9 | 1 | nt | nt | nt | nt
CCC(C)Sc1cccc(-c2nc3ccc(C)cn3c2NC2CCCCC2)c1 (stereo not drawn) | 13 | -70 | 57*! | 0 | nt | 24 | 35* | 49* | 11 | 15
COc1ccc(-c2csc3nc[nH]c(=O)c23)cc1 | 14 | -11 | 3 | -3 | -2 | 2 | nt | nt | nt | nt
CC(C)C[C@@H]1COc2cccc(N3CCCC3)c2S(=O)(=O)N1 | nt | nt | 8 | nt | nt | -1 | nt | nt | nt | nt
COc1ccccc1NC(=O)c1ccc(NC(=O)COC(=O)CCC2CCCC2)cc1 | 3 | -17 | 58* | -15 | -9 | 14 | 19 | 17 | 3 | 6
Cc1ccc(Nc2nc(NCc3cccs3)nc3ccsc23)c(C)c1 | nt | nt | 76* | nt | nt | 28 | 57* | 66* | 18* | 26
CC(/C=N/NC(=O)c1cccnc1)=C\c1ccccc1 | 16 | 8 | 11 | -5 | -2 | 8 | nt | nt | nt | nt
C#Cc1cccc(NC(=O)c2ccc3c(c2)C(=O)N(Cc2cccnc2)C3=O)c1 | 15 | -10 | 85* | -4 | -5 | 15 | 42* | 61* | 14* | 14
Cc1cccc(N2CCN(S(=O)(=O)c3ccc4[nH]c(=O)ccc4c3)CC2)c1C | 5 | -15 | 61* | -1 | -15 | 11 | 35* | 38 | 11 | 10
O=C1CCc2ccc(OCCCCN3CCN(c4cccc(Cl)c4Cl)CC3)cc2N1 | 13 | -27 | 63* | -6 | 20 | 12 | 46* | 48 | 16* | 31
O=C1NC(=O)/C(=C/c2cc3c(cc2Br)OCO3)S1 | 31 | 4 | -1 | -7 | -15 | 3 | nt | nt | nt | nt
NS(=O)(=O)c1cccc(NC(=O)CC2(CC(=O)O)CCCC2)c1 | 3 | -9 | -11 | 7 | 1 | 0 | nt | nt | nt | nt
COc1ccc(-c2cc(C)nc(SCc3cccc(C(=O)O)c3)n2)cc1 | 16 | 3 | -20 | 5 | -2 | 2 | nt | nt | nt | nt
CCN(CC)C(=O)[C@H]1C[C@@H]2[C@H](C[C@@H](c3ccccc3)[C@H]1C)N(c1ccc(F)cc1)C(=O)N2C/C=C(\C)CCC=C(C)C | nt | nt | -15 | nt | nt | -1 | nt | nt | nt | nt
O=C(Nc1ccc(N2CCN(C(=O)c3ccccc3)CC2)c(Cl)c1)c1ccc(Br)o1 | 13 | 4 | 69* | 3 | 6 | 17 | 35* | 47 | 8 | 5
O=C(N/N=C\c1ccc(COc2ccc([N+](=O)[O-])cc2)o1)c1cccc(Cl)c1 | 50 | 1 | 56* | 8 | 7 | 16 | 26* | 42 | 4 | 5
COC(=O)C1=C(C)N(Cc2ccc(C(F)(F)F)cc2)C(=NCc2ccccc2)NC1c1ccccc1 (stereo not drawn) | nt | nt | 51* | nt | nt | 34 | 36* | 32 | 18* | 36
COC(=O)C1=C(C)N(Cc2cccc(C(F)(F)F)c2)C(=NCc2ccc3c(c2)OCO3)NC1c1ccc(Cl)cc1 (stereo not drawn) | nt | nt | 56* | nt | nt | 29 | 37* | 41 | 19* | 52*
O=C(NCCN1CCOCC1)c1ccccc1N1C(=O)[C@@H]2Cc3c([nH]c4ccccc34)C(c3ccc(F)cc3)N2C1=O (stereo partly drawn) | 10 | -33 | 50* | -24 | 4 | 12 | 13 | 22 | 3 | 7
CN(c1cccc(NC(=O)COc2ccccc2)c1)S(C)(=O)=O | 5 | -15 | -4 | -5 | -6 | 7 | nt | nt | nt | nt
SMILES | OX1R antag-1 | OX1R antag-2 | TAAR1 antag | CHO parental Ca | GPR7 antagonist | TAAR1 ag | nonsel antag count | TAAR1 antag conf | Ga16 ag counter | TAAR1 ag count
CC(=O)c1cccc(NC(=O)c2ccc(-c3ccccc3[N+](=O)[O-])o2)c1 | 69* | -7 | 62* | -26 | -16 | 32 | 24* | 43 | 18* | 18
O=C(Nc1cccc(Cl)c1Cl)c1ccc(-c2ccccc2)cc1 | 14 | -29 | 60* | -6 | -13 | 15 | 35* | 90* | 9 | 12
Cc1ccc2nc(-c3cccc(SC4CCCCC4)c3)c(NCc3ccccc3)n2c1 | 11 | 16 | 84* | -13 | nt | 8 | 37* | 61* | 4 | 8
CC(=O)N1CCN(S(=O)(=O)c2cccc(C(=O)NNC(=O)c3ccc(Br)cc3)c2)CC1 | nt | nt | -22 | nt | nt | 6 | nt | nt | nt | nt
CCOC(=O)CNC(=O)C1CCN(S(=O)(=O)c2ccc(-c3nn[nH]n3)cc2)CC1 | 18 | 15 | -5 | -7 | -3 | 0 | nt | nt | nt | nt
Cc1ccc2c(c1)[C@H]1[C@H](CO2)[C@H](c2ccccc2)[C@]2(C)C(=O)NCC(=O)N12 | 3 | 6 | -8 | 0 | nt | 0 | nt | nt | nt | nt
